ChEMBL document CHEMBL3351517, “Psychrophilins E-H and versicotide C, cyclic peptides from the marine-derived fungus Aspergillus versicolor ZLN-60” (J Nat Prod, 2014)
The source made the active and inactive calls. The rule behind the calls is not given here. Positions of bridges follow the written chain, without caps; N, C: chain ends. Non-standard residues stand in square brackets, D forms with d. Residues, ends and D or L forms follow the SMILES beside them. NMeW = CN[C@@H](Cc1c[nH]c2ccccc12)C(=O)O; 2Abz = Nc1ccccc1C(=O)O

Assays:
Assay type in all cases: functional, cell-based
A549 = assay: Cytotoxicity against human A549 cells by SRB assay
HeLa = assay: Cytotoxicity against human HeLa cells by SRB assay
SMMC-7721 = assay: Cytotoxicity against human SMMC7721 cells by SRB assay
HepG2 = assay: Lipid-lowering activity in human HepG2 cells assessed as reduction in oleic acid-elicited intracellular lipid accumulation at 10 uM after 6 hrs by Oil Red O staining method
Method in brief: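 HepG2 cells were kept in DMEM with 10% FBS and penicillin/streptomycin (100 μg/mL). At 70−80% confluence, cells were loaded with oleic acid (100 μM in DMEM) for 12 h. They were then exposed to test agent (10 μM) in DMEM/100 μM oleic acid for a further 6 h. Simvastatin served as positive control and DMEM/oleic acid as blank. Lipid was read by Oil Red O staining.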

SMILES | IC50 (A549) [µM] | IC50 (HeLa) [µM] | IC50 (SMMC-7721) [µM] | Activity (HepG2)
CC(=O)N[C@H]1Cc2cn(c3ccccc23)C(=O)c2ccccc2NC(=O)[C@@H]2CCCN2C1=O (Ac-Trp-Pro-[2Abz]; lactam 1-C) | > 100 | > 100 | > 100 | –
CC(=O)N(C)[C@@H]1C(=O)N2CCC[C@H]2C(=O)Nc2ccccc2C(=O)n2cc(c3ccccc32)[C@H]1O | > 100 | > 100 | > 100 | Active
CC(=O)N(C)[C@@H]1C(=O)N2CCC[C@H]2C(=O)Nc2ccccc2C(=O)n2cc(c3c(O)cccc32)[C@H]1O | > 100 | > 100 | > 100 | –
CC(=O)N(C)[C@H]1Cc2cn(c3ccccc23)C(=O)c2ccccc2NC(=O)[C@@H]2CCCN2C1=O (Ac-[NMeW]-Pro-[2Abz]; lactam 1-C) | > 100 | > 100 | > 100 | –
